According to ChEMBL document CHEMBL3853295, “Design and synthesis of novel pyrazolo[1,5-a]pyrimidine derivatives bearing nitrogen mustard moiety and evaluation of their antitumor activity in vitro and in vivo” (Eur J Med Chem, 2016):

Experiments:
[1] = Cytotoxicity against human SH-SY5Y cells after 72 hrs by MTT assay; format: functional, cell-based
Summary of the method: (§1)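 Cells cultured in DMEM or RPMI 1640 with 10% FBS. Seeded at about 2 × 10^3 per well and grown 24 h at 37 °C, 5% CO2. Compounds added at final 0.1–1000 uM for 72 h, 5 wells per concentration. MTT added for 4 h at 37 °C, then lysis overnight. Absorbance read at 570 nm against a 650 nm reference; IC50 calculated.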

[2] = Cytotoxicity against human MCF7 cells after 72 hrs by MTT assay; format: functional, cell-based; conditions: MCF7, 72 h; summary of the method: as §1
[3] = Cytotoxicity against human HepG2 cells after 72 hrs by MTT assay; format: functional, cell-based; conditions: HepG2, 72 h; summary of the method: as §1
[4] = Cytotoxicity against human DU145 cells after 72 hrs by MTT assay; format: functional, cell-based; conditions: DU-145, 72 h; summary of the method: as §1
[5] = Cytotoxicity against human A549 cells after 72 hrs by MTT assay; format: functional, cell-based; conditions: A549, 72 h; summary of the method: as §1
[6] = Cytotoxicity against human GES-1 cells assessed as reduction in cell viability after 72 hrs by MTT assay; format: toxicity, cell-based, GES1; summary of the method: as §1
[7] = Antitumor activity against human HepG2 cells xenografted in nude mouse assessed as tumor growth inhibition at 10 mg/kg, ip administered every day for 15 times measured from day 12 to 26; format: functional; parameters: scale not given: the % may be the effect or the level left
Summary of the method: (§2)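 Female nude mice given 5 × 10^6 HepG-2 cells subcutaneously in the left flank. Randomized, n = 5 per group. Daily i.p. injection for 15 times, with saline as vehicle control. Tumor length and width recorded every other day; volume taken as 1/2·length·width² once tumors reached 130–160 mm3. Result is tumor growth inhibition versus the saline group.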

[8] = Antitumor activity against human HepG2 cells xenografted in nude mouse assessed as tumor growth inhibition at 20 mg/kg, ip administered every day for 15 times measured from day 12 to 26; format: functional; parameters: scale not given: the % may be the effect or the level left; summary of the method: as §2

SMILES | IC50 [1] [µM] | IC50 [2] [µM] | IC50 [3] [µM] | IC50 [4] [µM] | IC50 [5] [µM] | IC50 at 72 h [6] [µM] | Activity [7] [%] | Activity [8] [%]
CCOC(=O)C1CCN(Cc2cc(Nc3ccc(N(CCCl)CCCl)cc3)n3ncc(C#N)c3n2)CC1 | 74.1 | > 100 | 74.2 | > 100 | > 100 | – | – | –
N#Cc1cnn2c(Nc3ccc(N(CCCl)CCCl)cc3)cc(CN3CCCC3)nc12 | 9.17 | 12.4 | 5.54 | 27.2 | 9.84 | 13.7 | – | –
Cc1cc(Nc2cc(CN(CCCl)CCCl)nc3c(C#N)cnn23)ccc1F | 77.9 | 38 | 39 | 76.1 | 75 | – | – | –
CNC(=O)c1cc(Oc2ccc(NC(=O)Nc3ccc(Cl)c(C(F)(F)F)c3)cc2)ccn1 [SORAFENIB] | 27.7 | – | – | – | 19.5 | 10.7 | 47.9 | 54.93
N#Cc1cnn2c(Nc3cccc(N(CCCl)CCCl)c3)cc(CN3CCC(O)CC3)nc12 | 36.7 | 70.4 | 29.7 | > 100 | 35.8 | – | – | –
CCOC(=O)c1ccc(Nc2cc(CN(CCCl)CCCl)nc3c(C#N)cnn23)cc1 | 64.4 | 26.4 | 52.1 | 37.3 | 85.4 | – | – | –
N#Cc1cnn2c(Nc3ccccc3Br)cc(CN(CCCl)CCCl)nc12 | > 100 | > 100 | > 100 | > 100 | > 100 | – | – | –
N#Cc1cnn2c(Nc3ccc(F)cc3)cc(CN(CCCl)CCCl)nc12 | > 100 | 77.5 | 64.2 | 84.4 | > 100 | – | – | –
N#Cc1cnn2c(Nc3cc(F)cc(F)c3)cc(CN(CCCl)CCCl)nc12 | > 100 | 84.4 | > 100 | > 100 | > 100 | – | – | –
CCN1CCN(Cc2cc(Nc3ccc(N(CCCl)CCCl)cc3)n3ncc(C#N)c3n2)CC1 | 8.4 | 13.8 | 10.7 | 21.7 | 14.8 | 13.5 | – | –
N#Cc1cnn2c(Nc3cccc(Br)c3)cc(CN(CCCl)CCCl)nc12 | > 100 | 41 | 49.7 | > 100 | > 100 | – | – | –
N#Cc1cnn2c(Nc3ccc(C(F)(F)F)cc3)cc(CN(CCCl)CCCl)nc12 | > 100 | 33 | 55.5 | 95.1 | > 100 | – | – | –
Cc1cccc(Nc2cc(CN(CCCl)CCCl)nc3c(C#N)cnn23)c1 | 79.9 | 25.8 | 62.1 | 35 | > 100 | – | – | –
N[C@@H](Cc1ccc(N(CCCl)CCCl)cc1)C(=O)O [MELPHALAN] | > 100 | 40.6 | 18.3 | > 100 | 43.8 | – | – | –
CN1CCN(Cc2cc(Nc3cccc(N(CCCl)CCCl)c3)n3ncc(C#N)c3n2)CC1 | 15.3 | 41.1 | 17.6 | 50.5 | 19.5 | – | – | –
N#Cc1cnn2c(Nc3ccc(Br)cc3)cc(CN(CCCl)CCCl)nc12 | 49.1 | 28.3 | 37.2 | 33.1 | 61.4 | – | – | –
N#Cc1cnn2c(Nc3ccc(F)c(Cl)c3)cc(CN(CCCl)CCCl)nc12 | > 100 | 76.8 | 89.4 | 27.4 | > 100 | – | – | –
C#Cc1cccc(Nc2cc(CN(CCCl)CCCl)nc3c(C#N)cnn23)c1 | > 100 | 34 | 44.2 | 83.1 | > 100 | – | – | –
CCOC(=O)C1CCN(Cc2cc(Nc3cccc(N(CCCl)CCCl)c3)n3ncc(C#N)c3n2)CC1 | > 100 | > 100 | 88.1 | > 100 | > 100 | – | – | –
CN(C)Cc1cc(Nc2ccc(N(CCCl)CCCl)cc2)n2ncc(C#N)c2n1 | 8.68 | 6.53 | 3.16 | 18.9 | 6.22 | 11 | – | –
N#Cc1cnn2c(Nc3ccc(F)c(C(F)(F)F)c3)cc(CN(CCCl)CCCl)nc12 | > 100 | 75.1 | > 100 | > 100 | > 100 | – | – | –
CN1CCN(Cc2cc(Nc3ccc(N(CCCl)CCCl)cc3)n3ncc(C#N)c3n2)CC1 | 7.42 | 12.2 | 2.92 | 23.6 | 8.9 | 8.29 | – | –

SMILES | IC50 [1] [µM] | IC50 [2] [µM] | IC50 [3] [µM] | IC50 [4] [µM] | IC50 [5] [µM] | IC50 at 72 h [6] [µM] | Activity [7] [%] | Activity [8] [%]
N#Cc1cnn2c(Nc3cccc(F)c3)cc(CN(CCCl)CCCl)nc12 | > 100 | > 100 | 67.2 | > 100 | > 100 | – | – | –
N#Cc1cnn2c(Nc3cccc(N(CCCl)CCCl)c3)cc(CN3CCC(c4ccccc4)CC3)nc12 | > 100 | > 100 | > 100 | > 100 | > 100 | – | – | –
CN(C)C1CCN(Cc2cc(Nc3cccc(N(CCCl)CCCl)c3)n3ncc(C#N)c3n2)CC1 | 15.3 | 25.2 | 9.22 | 27 | 12.7 | – | – | –
CN(C)Cc1cc(Nc2cccc(N(CCCl)CCCl)c2)n2ncc(C#N)c2n1 | 40.8 | 54.6 | 33.6 | 59.3 | 39.8 | – | – | –
N#Cc1cnn2c(Nc3ccc(N(CCCl)CCCl)cc3)cc(CN3CCC(O)CC3)nc12 | 13.7 | 20.4 | 9.11 | 20.9 | 20.6 | – | – | –
N#Cc1cnn2c(Nc3cccc(N(CCCl)CCCl)c3)cc(CN3CCCC3)nc12 | 15.7 | 37.5 | 14.4 | 35.4 | 17.5 | – | – | –
N#Cc1cnn2c(Nc3cccc(N(CCCl)CCCl)c3)cc(CN3CCOCC3)nc12 | 61 | > 100 | 33.4 | > 100 | > 100 | – | – | –
CN(C)C1CCN(Cc2cc(Nc3ccc(N(CCCl)CCCl)cc3)n3ncc(C#N)c3n2)CC1 | 7.86 | 12.4 | 4.01 | 7.67 | 5.12 | 11.1 | – | –
N#Cc1cnn2c(Nc3ccc(Cl)cc3)cc(CN(CCCl)CCCl)nc12 | 50.6 | 33 | 39.3 | 42.9 | 79.5 | – | – | –
N#Cc1cnn2c(Nc3ccc(N(CCCl)CCCl)cc3)cc(CN3CCC(c4ccccc4)CC3)nc12 | > 100 | > 100 | > 100 | > 100 | > 100 | – | – | –
COc1cc(Nc2cc(CN(CCCl)CCCl)nc3c(C#N)cnn23)cc(OC)c1 | > 100 | > 100 | > 100 | > 100 | > 100 | – | – | –
Cc1ccccc1Nc1cc(CN(CCCl)CCCl)nc2c(C#N)cnn12 | > 100 | 99.2 | > 100 | > 100 | > 100 | – | – | –
N#Cc1cnn2c(Nc3cccc(Cl)c3)cc(CN(CCCl)CCCl)nc12 | > 100 | 23 | 56.6 | 43.5 | > 100 | – | – | –
N#Cc1cnn2c(Nc3ccccc3Cl)cc(CN(CCCl)CCCl)nc12 | > 100 | > 100 | > 100 | > 100 | > 100 | – | – | –
CC1CCN(Cc2cc(Nc3cccc(N(CCCl)CCCl)c3)n3ncc(C#N)c3n2)CC1 | 25.9 | > 100 | 33.8 | 55.8 | 35.9 | – | – | –
CCN1CCN(Cc2cc(Nc3cccc(N(CCCl)CCCl)c3)n3ncc(C#N)c3n2)CC1 | 22.7 | 23.9 | 16.6 | 44.1 | 16.5 | – | – | –
N#Cc1cnn2c(Nc3ccc(N(CCCl)CCCl)cc3)cc(CN3CCC(CO)CC3)nc12 | 11.5 | 16.2 | 8.54 | 26.8 | 12.8 | – | – | –
CC1CCN(Cc2cc(Nc3ccc(N(CCCl)CCCl)cc3)n3ncc(C#N)c3n2)CC1 | 19.2 | 82.9 | 23.6 | 43.4 | 18.3 | 17.5 | – | –
N#Cc1cnn2c(Nc3cccc(N(CCCl)CCCl)c3)cc(CN3CCC(CO)CC3)nc12 | 30.7 | 41.1 | 18.4 | 33.4 | 27.9 | – | – | –
N#Cc1cnn2c(Nc3cccc(N(CCCl)CCCl)c3)cc(CN3CCC(N4CCCCC4)CC3)nc12 | 9.36 | 25.1 | 9.07 | 22.4 | 13.2 | – | – | –
Cc1cc(C)cc(Nc2cc(CN(CCCl)CCCl)nc3c(C#N)cnn23)c1 | > 100 | > 100 | 59.4 | > 100 | 97.4 | – | – | –
N#Cc1cnn2c(Nc3ccc(N(CCCl)CCCl)cc3)cc(CN3CCOCC3)nc12 | 6.71 | 11.3 | 5.51 | 10.7 | 13.6 | – | – | –
